# In the RNAGym collection of RNA variant scans (doi:10.1038/s41586-018-0170-7):
# B1: tRNA (parent)
# chain: GUUCCGUUGGCGUAAUGGUAACGCGUCUCCCUCCUAAGGAGAAGACUGCGGGUUCGAGUCCCGUACGGAACG
# Variants of: B1
# Assay: yeast fitness, log relative to wild type (ln ratio); higher = fitter; tRNA-Arg(CCU), competitive growth, 37 C, 1 M NaCl
# How it was run: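 Fitness is the natural log of each genotype's generations divided by the wild type's. Generations were derived as OD-scaled log2 output/input frequency from 125 bp paired-end Illumina counts, weighting replicates by inverse variance. Pools of the tRNA-Arg(CCU) variant library, on a HIS3 centromeric plasmid in BY4742 lacking the chromosomal gene, grew ~6.5 generations (~26.5 h) in SC-HIS 1M NaCl at 37 °C after 4 generations in SC-HIS at 30 °C.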
row,Variant,yeast fitness (ln)
1,G1A G6U A43C A69G A70U C71U,-0.524
2,G1A G6A C27U C66A C71U,-0.224
3,G1A G6U C27U A69G A70G,-0.379
4,G1A G6U C27U A69G A70U,-0.29
5,G1A G6U C27U A70U C71U,-0.335
6,G1A G6U C46U A70G,-0.173
7,G1A G6U C46U A70U,-0.14
8,G1A G6U C27U A43C C46U A69G A70G C71U,-0.414
9,G1A G6A C66U A70U C71U,-0.216
10,G1A G6U A43C C66U A70U,-0.212
11,G1A G6U A43C C66U A70G,-0.339
12,G1A G6U C27U C66A A70U C71U,-0.369
13,G1A G6U C27U A69G C71U,-0.371
14,G1A G6U A43C C46U C66U A70G,-0.261
15,G1A G6U A43C C46U C66U A70U,-0.259
16,G1A G6A C27U C46U A69G C71U,-0.238
17,G1A G6A C27U A43C C46U C66U A70G C71U,-0.338
18,G1A G6A C27U A43C C46U C66U A69G A70U C71U,-0.477
19,G1A G6A C27U A43C C46U C66A A70U,-0.192
20,G1A G6A C46U C66U A70G C71U,-0.0284
21,G1A G6U A43C C46U A69G C71U,-0.263

row,Variant,yeast fitness (ln)
1,G1A G6A C27U C46U C66U A70G C71U,-0.21
2,G1A G6U A43C C66A A70G,-0.135
3,G1A G6U A43C C66A A70U,-0.411
4,G1A G6U C27U A43C C46U A69G A70G,-0.346
5,G1A G6U C27U A43C C46U A69G A70U,-0.347
6,G1A G6U C27U A43C C66A A70G C71U,-0.411
7,G1A G6A C27U C46U C66A C71U,-0.11
8,G1A G6U C27U C71U,-0.251
9,G1A G6U C27U,-0.16
10,G1A G6U A69G C71U,-0.186
11,G1A G6A C27U C71U,-0.238
12,G1A G6U C27U A43C A69G A70G,-0.536
13,G1A G6U C27U A43C A69G A70U,-0.481
14,G1A G6U A43C C66U C71U,-0.333
15,G1A G6U C27U C66U A70G C71U,-0.38
16,G1A G6A C46U C66U A70G,-0.189
17,G1A G6A C46U C66U A70U,-0.0452
18,G1A G6A C27U C46U C66A A70U C71U,-0.228
19,G1A G6U A43C C66A A70U C71U,-0.386
20,G1A G6U C27U C46U C66U C71U,-0.297
21,G1A G6U C27U C66U C71U,-0.389

row,Variant,yeast fitness (ln)
1,G1A G6U C27U A43C C46U C66A A69G A70G,-0.432
2,G1A G6U C27U A43C C46U C66A A70U C71U,-0.325
3,G1A G6A C27U C66A A70U C71U,-0.292
4,G1A G6A C27U A43C C66U A70G,-0.431
5,G1A G6A C27U A43C C66U A70U,-0.304
6,G1A G6U C27U C46U C66U A70U C71U,-0.438
7,G1A G6A C66U,-0.113
8,G1A G6U C27U C66A A70G C71U,-0.531
9,G1A G6U C27U A43C A70U C71U,-0.341
10,G1A G6U C46U,-0.0505
11,G1A G6U C27U C66U A70U C71U,-0.461
12,G1A G6A C46U A69G A70U C71U,-0.256
13,G1A G6A C27U A70U C71U,-0.23
14,G1A G6U C27U A43C C66U A69G A70U C71U,-0.435
15,G1A G6U C27U A43C C66A A70G,-0.33
16,G1A G6U C27U A43C C66A A70U,-0.264
17,G1A G6U A69G A70U C71U,-0.407
18,G1A G6U C27U A43C C46U C66U A70U C71U,-0.471
19,G1A G6U C27U A43C C46U C71U,-0.212
20,G1A G6U C27U C66A A69G A70G C71U,-0.31
21,G1A G6U A43C C46U C66U A69G A70G,-0.389

row,Variant,yeast fitness (ln)
1,G1A G6U A43C C46U C66U A69G A70U,-0.305
2,G1A G6U C27U A43C C46U C66A A70G C71U,-0.377
3,G1A G6U C27U C46U A70G C71U,-0.262
4,G1A G6U C46U A69G A70U C71U,-0.321
5,G1A G6U C27U C46U A69G A70U C71U,-0.431
6,G1A G6A C27U A43C C66U A70G C71U,-0.323
7,G1A G6A C27U C46U C66A A70G,-0.285
8,G1A G6U A43C C66A A69G A70U C71U,-0.344
9,G1A G6A C27U A43C C46U A70U C71U,-0.263
10,G1A G6U C27U A43C C46U C66U A69G A70U C71U,-0.565
11,G1A G6A C46U C71U,-0.109
12,G1A G6A C46U C66U A69G A70G,-0.136
13,G1A G6A C46U C66U A69G A70U,-0.0453
14,G1A G6U C27U A69G A70U C71U,-0.505
15,G1A G6U A43C C66U A70G C71U,-0.424
16,G1A G6U C46U A69G C71U,-0.297
17,G1A G6A C27U C66U A69G A70U C71U,-0.387
18,G1A G6A C27U C46U C66U A69G A70G,-0.338
19,G1A G6A C27U C46U C66U A69G A70U,-0.468
20,G1A G6U A43C C71U,-0.101
